Where “and” joins values, the source holds several entries; their conditions need not be identical. Equal entries are not always repeated. Where two headings read alike, the source gives them in different places. Where no end group is shown, it is not given here.
Assays:
IM-9 cell receptors [1] = conditions: cited from earlier work
HepG2 cells = conditions: ref 31; cited from earlier work
[2] = ref 66; cited from earlier work
primary rat adipocytes = experiment: Insulin-stimulated lipogenesis; type: cell-based; conditions: for maximal lipogenesis: compared with human insulin; for metabolic potency relative to human insulin: lipogenesis in primary rat adipocytes
Method in brief: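 Adipocytes from male Sprague-Dawley rat epididymal fat pads, collagenase-digested (1 mg/mL, 45 min, 37 °C) in KRH with 3.5% BSA, 0.2 uM adenosine and 2 mM glucose. […] Lipid-extracted label counted, background (tracer without hormone) subtracted. Triplicates, three experiments, four-parameter logistic fit for ED50.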

[3] = target: T1, human insulin receptor on IM9 cells (Homo sapiens, UniProt P06213); experiment: Association kinetics of 125I-labeled insulins on IM9 cells; type: binding; conditions: 125I-labeled ligand, 15 °C
[4] = tested on: NIH 3T3 fibroblasts overexpressing the wild-type human insulin receptor; experiment: [3H]thymidine incorporation; type: cell-based, mouse; conditions: for relative mitogenic potency over relative metabolic potency: thymidine incorporation versus lipogenesis in rat adipocytes
soluble receptor = conditions: cited from earlier work
[5] = target: T1, human insulin receptor on IM9 cells; experiment: Dissociation kinetics of 125I-labeled insulins from IM9 cells; type: binding; conditions: prebound 6 h at 15 °C, 40-fold dilution
[6] = tested on: receptors on the human placental membrane; conditions: ref 62; cited from earlier work
insulin receptor = conditions: cited from earlier work
isolated rat adipocytes = conditions: ref 16-18; cited from earlier work
rat fat pad = conditions: relative to that of bovine insulin; cited from earlier work
[7] = actual data were not shown; cited from earlier work
IM-9 cell receptors [8] = conditions: ref 19; cited from earlier work
rat liver cells = conditions: ref 20; cited from earlier work
[9] = tested on: soluble IR ectodomain (sIR); experiment: Homologous competition for soluble IR ectodomain, PEG precipitation; type: binding; conditions: 15 pM tracer, 16 h at 4 °C; % of human insulin
rat adipocytes = conditions: cited from earlier work
deoxyglucose transport = conditions: ref 19; cited from earlier work

T1 sequence (P06213 28-1370 isoform P06213-2 limits assumed): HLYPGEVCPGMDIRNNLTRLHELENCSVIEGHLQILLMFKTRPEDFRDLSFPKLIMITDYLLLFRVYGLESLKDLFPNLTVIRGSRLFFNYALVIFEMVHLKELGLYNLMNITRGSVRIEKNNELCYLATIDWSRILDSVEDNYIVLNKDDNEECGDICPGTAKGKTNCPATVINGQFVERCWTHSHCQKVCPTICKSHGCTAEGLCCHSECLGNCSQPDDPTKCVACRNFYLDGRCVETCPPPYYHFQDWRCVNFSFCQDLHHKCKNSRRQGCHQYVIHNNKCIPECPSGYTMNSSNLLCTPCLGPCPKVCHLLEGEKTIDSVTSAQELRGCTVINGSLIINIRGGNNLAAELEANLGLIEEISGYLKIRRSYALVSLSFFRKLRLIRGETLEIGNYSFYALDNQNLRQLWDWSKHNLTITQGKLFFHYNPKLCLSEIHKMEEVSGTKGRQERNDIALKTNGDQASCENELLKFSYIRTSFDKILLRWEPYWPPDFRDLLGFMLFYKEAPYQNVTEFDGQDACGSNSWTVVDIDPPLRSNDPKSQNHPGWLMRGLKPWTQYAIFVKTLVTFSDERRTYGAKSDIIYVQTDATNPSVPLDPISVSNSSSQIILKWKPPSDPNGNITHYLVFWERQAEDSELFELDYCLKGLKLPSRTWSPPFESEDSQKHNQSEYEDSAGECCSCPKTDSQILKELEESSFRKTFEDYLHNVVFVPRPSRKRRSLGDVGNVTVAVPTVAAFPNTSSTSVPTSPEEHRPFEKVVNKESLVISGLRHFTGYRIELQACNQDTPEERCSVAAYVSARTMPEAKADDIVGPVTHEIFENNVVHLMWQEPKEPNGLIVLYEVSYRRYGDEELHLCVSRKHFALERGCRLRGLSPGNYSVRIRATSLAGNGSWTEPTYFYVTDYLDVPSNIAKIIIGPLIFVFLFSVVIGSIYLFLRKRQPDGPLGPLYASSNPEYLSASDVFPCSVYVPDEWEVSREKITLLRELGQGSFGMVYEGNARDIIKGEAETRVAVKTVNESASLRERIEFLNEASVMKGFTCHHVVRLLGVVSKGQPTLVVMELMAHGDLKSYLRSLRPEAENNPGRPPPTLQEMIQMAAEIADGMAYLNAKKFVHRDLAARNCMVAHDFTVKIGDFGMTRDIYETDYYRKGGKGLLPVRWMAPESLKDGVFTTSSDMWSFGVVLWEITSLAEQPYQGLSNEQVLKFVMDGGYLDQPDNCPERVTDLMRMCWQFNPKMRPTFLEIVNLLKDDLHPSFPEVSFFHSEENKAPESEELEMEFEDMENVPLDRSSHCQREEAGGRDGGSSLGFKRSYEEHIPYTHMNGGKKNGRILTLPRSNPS
T1 sequence (P06213 763-1382 partner limits assumed): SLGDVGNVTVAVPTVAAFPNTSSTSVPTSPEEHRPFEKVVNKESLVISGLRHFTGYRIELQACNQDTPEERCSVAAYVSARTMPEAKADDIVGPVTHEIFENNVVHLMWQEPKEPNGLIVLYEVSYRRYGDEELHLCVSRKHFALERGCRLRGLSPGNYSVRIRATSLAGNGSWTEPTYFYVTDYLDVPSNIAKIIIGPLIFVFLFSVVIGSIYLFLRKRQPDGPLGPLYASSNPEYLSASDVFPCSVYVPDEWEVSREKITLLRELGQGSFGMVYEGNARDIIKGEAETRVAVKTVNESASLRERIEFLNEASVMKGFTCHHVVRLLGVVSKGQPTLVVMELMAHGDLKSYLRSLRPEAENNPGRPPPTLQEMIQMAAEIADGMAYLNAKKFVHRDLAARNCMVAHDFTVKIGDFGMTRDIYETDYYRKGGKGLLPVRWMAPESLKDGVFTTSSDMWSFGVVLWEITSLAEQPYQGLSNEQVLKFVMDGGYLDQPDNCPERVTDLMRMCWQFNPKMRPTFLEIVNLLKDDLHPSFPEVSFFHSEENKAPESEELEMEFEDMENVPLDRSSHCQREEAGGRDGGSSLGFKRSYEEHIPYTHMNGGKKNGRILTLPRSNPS

## HisA8 human insulin: human insulin with the ThrA8 to His mutation (literature)
IM-9 cell receptors [1]; ref 47, 56
  affinity relative to human insulin in IM-9 lymphocytes: 300%
HepG2 cells
  affinity relative to human insulin in HepG2 cells: 327%

## insulin Wakayama: insulin with a ValA3 to Leu mutation found in a diabetic patient
[2]
  potency: 0.2%

## lamprey insulin: insulin purified from the islet organ of the river lamprey L. fluviatilis (Insulin B chain SALTGAGGTHLCGSHLVEALYVVCGDRGFFYTPSKT; Insulin A chain GIVEQCCHRKCSIYDMENYCN; ends and bridges not checked; cysteine pairing not given here; UniProt P68988 1-36; P68988 37-57, looked up)
Primary rat adipocytes
  maximal lipogenesis: same maximal lipogenesis as human insulin
  metabolic potency relative to human insulin: 9.4% and 9%
[3]
  incubation time to reach apparent steady state of binding: 6 h
[4]; thymidine incorporation
  mitogenic potency relative to human insulin: 54%
[4]
  relative mitogenic potency over relative metabolic potency: 5.8
[4]; thymidine incorporation, 10% FBS as maximal response
  maximal response: same maximal response as serum or human insulin
Soluble receptor; ref 9
  relative affinity for the soluble receptor based on IC50: 130%
[5]
  dissociation of 125I-labeled ligand by dilution alone: much slower

## B21 to Ala: human insulin with mutation of B21 to Ala (literature)
IM-9 cell receptors [1]; ref 26
  affinity in IM-9 cells: 226%
[6]
  decrease in the level of binding to receptors on the human placental membrane: ~2 fold

## B17 to Val: human insulin with B17 substitution to Val (literature) [reference compound]
Soluble receptor; solubilized receptor
  reduction of affinity, substitutions at B17: 2.5 fold

## IleA10 with Ser: insulin with substitution of IleA10 with Ser as in IGF-I and IGF-II (literature) [reference compound]
Insulin receptor; ref 64
  loss of affinity: 5 fold

## hagfish insulin: insulin from the Atlantic hagfish (Myxine glutinosa), gift from S. Falkmer (Insulin B chain RTTGHLCGKDLVNALYIACGVRGFFYDPTKM; Insulin A chain GIVEQCCHKRCSIYDLENYCN; ends and bridges not checked; cysteine pairing not given here; UniProt P01342 27-57; P01342 95-115, looked up)
Primary rat adipocytes
  maximal lipogenesis: same maximal lipogenesis as human insulin
  metabolic potency relative to human insulin: 8.4% and 8%
[3]
  incubation time to reach apparent steady state of binding: 4 h
Isolated rat adipocytes
  affinity for isolated rat adipocytes, % of that of porcine insulin: 23%
[4]; thymidine incorporation
  mitogenic potency relative to human insulin: 32%
[4]
  relative mitogenic potency over relative metabolic potency: 3.8
[4]; thymidine incorporation, difference not statistically significant
  maximal stimulation: 75 % of that of human insulin
Rat fat pad
  biological activity in rat fat pad: 7%
[7]
  mitogenic:metabolic potency ratio: 1.0
IM-9 cell receptors [8]
  maximal acceleration of dissociation of 125I-labeled porcine insulin: same maximal acceleration
  potency to accelerate the dissociation of 125I-labeled porcine insulin: 5 % of unlabeled porcine insulin
Rat liver cells
  potency in rat liver cells: 3%
[9]
  relative affinity for the purified soluble human receptor ectodomain: 22%
Rat adipocytes; ref 16
  biological activity in stimulating lipogenesis in rat adipocytes: 3.8%
Rat adipocytes; ref 51
  biological activity in stimulating lipogenesis in rat adipocytes: 4.6%
Rat adipocytes; same cells, relative to porcine insulin
  biological potency in stimulating lipogenesis: 3−5%
Deoxyglucose transport
  biological activity for deoxyglucose transport: 5−10%

## HisB10Asp: human insulin analogue, His to Asp at B10
Insulin receptor; ref 31, 46
  enhancement of the affinity and activity of human insulin: 3−5 fold

Reference: PMC2781304 (Biochemistry, 2009)
